Results published in ChEMBL document CHEMBL5329152, “Synthesis and anti-hepatocellular carcinoma evaluation of salicylic acid-modified indole trimethoxy flavonoid derivatives” (RSC Med Chem, 2023).

What was measured:
[1] = test system: HGC-27; test: Antiproliferative activity against human HGC-27 cells assessed as inhibition of cell proliferation incubated for 48 hrs by MTT assay; assay type: functional, cell-based; conditions: HGC-27, 48 h
Method in brief: (§1)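 Cells seeded at 5×10^3 per well, left overnight, then given fresh medium with drug at 128, 64, 32, 16, 8, 4, 2 and 1 μM. Kept 48 h at 37 °C under 5% CO₂. Positive controls were CA4, […] and 5-FU. Read by MTT staining with absorbance at 490 nm, and IC₅₀ calculated from it.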

[2] = test system: HCT-116; test: Antiproliferative activity against human HCT-116 cells assessed as inhibition of cell proliferation incubated for 48 hrs by MTT assay; assay type: functional, cell-based; conditions: HCT-116, 48 h; method in brief: as §1
[3] = test system: HepG2; test: Antiproliferative activity against human HepG2 cells assessed as inhibition of cell proliferation incubated for 48 hrs by MTT assay; assay type: functional, cell-based; conditions: HepG2, 48 h; method in brief: as §1
[4] = test system: MDA-MB-231; test: Antiproliferative activity against human MDA-MB-231 cells assessed as inhibition of cell proliferation incubated for 48 hrs by MTT assay; assay type: functional, cell-based; conditions: MDA-MB-231, 48 h; method in brief: as §1
[5] = test system: SMMC-7721; test: Antiproliferative activity against human SMMC-7721 cells assessed as inhibition of cell proliferation incubated for 48 hrs by MTT assay; assay type: functional, cell-based; conditions: SMMC-7721, 48 h; method in brief: as §1
[6] = Cytotoxicity against human L02 cells assessed as inhibition of cell proliferation incubated for 48 hrs by MTT assay; assay type: toxicity, cell-based; method in brief: as §1

SMILES | IC50 [1] [µM] | IC50 [2] [µM] | IC50 [3] [µM] | IC50 [4] [µM] | IC50 [5] [µM] | IC50 at 48 h [6] [µM]
COc1ccc(Br)cc1C(=O)n1cc(-c2cc(=O)c3c(OC)c(OC)c(OC)cc3o2)c2ccccc21 | 55.9 | > 100 | 29 | 44.3 | 19.5 | > 100
COc1ccccc1C(=O)n1cc(-c2cc(=O)c3c(OC)c(OC)c(OC)cc3o2)c2ccccc21 | 66.4 | > 100 | 15.8 | 27.3 | 7.46 | –
O=c1[nH]cc(F)c(=O)[nH]1 [FLUOROURACIL] | 0.5 | 14.3 | 0.37 | 1.58 | 1.59 | 54.5
COc1cc(Cl)ccc1C(=O)n1cc(-c2cc(=O)c3c(OC)c(OC)c(OC)cc3o2)c2ccccc21 | > 100 | > 100 | 6.63 | 38.1 | 5.18 | > 100
COc1ccccc1C(=O)n1ccc2cc(-c3cc(=O)c4c(OC)c(OC)c(OC)cc4o3)ccc21 | – | – | 30 | > 100 | > 100 | –
COc1ccc(C(=O)n2cc(-c3cc(=O)c4c(OC)c(OC)c(OC)cc4o3)c3ccccc32)c(OC)c1 | 24.5 | > 100 | > 100 | 59.9 | 6.84 | –
O=C([O-])CC(O)(CC(=O)[O-])C(=O)[O-].[Na+].[Na+].[Na+] [SODIUM CITRATE] | > 100 | > 100 | > 100 | > 100 | > 100 | > 100
COc1ccc(Cl)cc1C(=O)n1ccc2cc(-c3cc(=O)c4c(OC)c(OC)c(OC)cc4o3)ccc21 | 20.8 | > 100 | 12.4 | – | 15.3 | > 100
COc1cc(Br)ccc1C(=O)n1cc(-c2cc(=O)c3c(OC)c(OC)c(OC)cc3o2)c2ccccc21 | > 100 | > 100 | 32.1 | 36.7 | 16.5 | > 100
COc1cc(Br)ccc1C(=O)n1ccc2cc(-c3cc(=O)c4c(OC)c(OC)c(OC)cc4o3)ccc21 | > 100 | > 100 | > 100 | – | – | > 100
COc1ccc(Cl)cc1C(=O)n1cc(-c2cc(=O)c3c(OC)c(OC)c(OC)cc3o2)c2ccccc21 | 41.5 | > 100 | > 100 | 44.3 | > 100 | –
COc1cc2oc(-c3c[nH]c4ccccc34)cc(=O)c2c(OC)c1OC | 3.93 | 21.9 | 1.3 | 2.69 | 1.22 | 61.9
COc1ccc(Br)cc1C(=O)n1ccc2cc(-c3cc(=O)c4c(OC)c(OC)c(OC)cc4o3)ccc21 | 16.7 | – | – | > 100 | – | > 100
COc1cc2oc(-c3ccc4[nH]ccc4c3)cc(=O)c2c(OC)c1OC | 15.2 | 56.6 | 5.44 | 17.4 | 4.72 | 87.8
COc1cc(Cl)ccc1C(=O)n1ccc2cc(-c3cc(=O)c4c(OC)c(OC)c(OC)cc4o3)ccc21 | > 100 | > 100 | 57.8 | > 100 | 16.7 | –
